# FLuc inh counter: Photinus pyralis luciferase inhibition counter-screen; P08659; ATPLite firefly luciferase biochemical luminescence, 10 min; inhibition, % at 10 µM; hit rate 1.5% among 200,000;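 active = inhibition above about 50% when tested at 10 µM, limit read from the data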
# Target sequence (P08659 whole entry, looked up): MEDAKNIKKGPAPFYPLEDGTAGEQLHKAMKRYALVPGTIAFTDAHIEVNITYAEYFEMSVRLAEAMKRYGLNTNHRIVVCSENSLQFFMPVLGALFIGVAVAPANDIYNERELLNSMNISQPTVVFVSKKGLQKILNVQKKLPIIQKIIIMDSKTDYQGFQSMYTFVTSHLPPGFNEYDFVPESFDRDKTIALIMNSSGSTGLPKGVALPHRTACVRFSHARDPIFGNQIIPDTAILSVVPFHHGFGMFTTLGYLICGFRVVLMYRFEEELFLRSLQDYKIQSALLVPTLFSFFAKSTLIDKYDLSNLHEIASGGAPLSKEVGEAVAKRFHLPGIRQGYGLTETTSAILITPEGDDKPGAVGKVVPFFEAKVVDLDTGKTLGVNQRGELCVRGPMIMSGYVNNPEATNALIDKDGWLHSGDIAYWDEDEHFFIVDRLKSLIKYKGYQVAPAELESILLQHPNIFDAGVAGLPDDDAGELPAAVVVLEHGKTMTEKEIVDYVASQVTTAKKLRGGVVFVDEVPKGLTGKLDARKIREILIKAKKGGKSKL
# HSP90 refold inh: HSP90 refolding inhibition in rabbit reticulocyte lysate; inhibition, % at 5.6 µM; luciferase refolding luminescence, 3 h; hit rate 0.91% among 290,000; AID 1789;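 active = inhibition above the screen-wide mean plus 3 SD, computed separately per campaign, cut at about 16% in these data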;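 note: 0% = DMSO wells and 100% = 60 µM geldanamycin wells; inhibitors lower the luminescence because luciferase stays unfolded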
# FLuc stim CS: affects firefly luciferase, flagging false hits in luciferase stimulation screens; P08659; AID 1027; activation factor at 10 µM; ATPlite luciferase biochemical, luminescence, 10 min; 0 = ATP-free wells, 1 = DMSO control; 200,000 tested, under 10 active;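 active = luciferase activation factor, scaled between plate controls, of at least 2 with compound at 10 µM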
#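 Assay system – cell-free luciferase reagent · Medium – PBS-based ATP solution · Dosing – test compounds dosed from 2 mM stocks in 100% DMSO · Timing – 10 min, room temperature · Technique – light output (luminescence) · Measure – luminescence gain marking luciferase activators · Controls – No-ATP low control, compound-free enzyme-plus-ATP high control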
# PPC-1+TRAIL kill: compounds killing PPC-1 cancer cells with TRAIL present (potentiator screen, no TRAIL-free arm); PPC-1 cells + TRAIL, ATPLite viability luminescence; cell killing (% activity), % at 4 µM or 5 µM; hit rate 0.41% among 220,000;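 active = cell killing above 50% in the first pass at 4 µM, then a duplicate retest at 5 µM averaging 50% or more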;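 note: plate controls were cells with TRAIL plus DMSO for no effect and medium-only wells lacking cells for full effect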
# TRAIL sens C8: sensitizes caspase-8 expressing cells to TRAIL. NB7+C8 cells + TRAIL, ATPlite viability luminescence. hit rate 1% among 360,000. inhibition (viability loss, TRAIL sensitization), % at 10 µM;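 active = compounds causing at least 50% loss of cell viability in the single-dose screen, relative to plate controls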
# * hit, by the source's call; nt = no result given. Sampled rows, rich in hits. Any-hit rate of the full collection: about 2%.
SMILES,FLuc inh counter,HSP90 refold inh,FLuc stim CS,PPC-1+TRAIL kill,TRAIL sens C8
O=C(NCCS(=O)(=O)NCCc1ccccc1)c1ccc2c(c1)OCO2,nt,nt,nt,nt,31
CCOc1ccccc1-c1cc(C(=O)N/N=C/c2ccc3c(c2)OCO3)c2ccccc2n1,-4,0,1,7,10
O=C(CCN1C(=O)c2ccccc2C1=O)Nc1ccc(-c2cn3ccsc3n2)cc1,26,0,0.7,8,-1
CN1CCN(C(=O)OC2CC3CC2[C@H]2CCCCN2C3=O)CC1 (stereo partly drawn),nt,nt,nt,nt,-5
CC(=O)c1cc(F)ccc1OCC(=O)Nc1ccc2c(c1)OCO2,nt,nt,nt,nt,66*
COc1cccc(/C=N/Nc2ccc(C(=O)O)cc2)c1O,83*,95*,0.2,18,56*
Cc1nn(-c2ccccc2)c(Cl)c1/C=N/NC(=O)c1ccc(NS(=O)(=O)c2cccs2)cc1,71*,0,0.3,50,nt
CCCCC(=O)NC(c1ccccc1OC)c1ccc2cccnc2c1O (stereo not drawn),nt,14,nt,24,10
O=C(Nc1ccc2nc(-c3ccco3)[nH]c2c1)c1ccco1,80*,-2,0.2,39,47
O=C(O)c1ccc(Nc2cc(Cl)c3nonc3c2[N+](=O)[O-])cc1,-1,0,1,-6,-4
CC(=O)Nc1ccc(S(=O)(=O)NCC(=O)OCC(=O)NCCc2ccccc2)cc1,nt,nt,nt,nt,5
COC(=O)c1cccc(CSc2nc3ccccc3[nH]2)c1,60*,10,0.4,36,31
N/C(=N\N=C\c1cccc(O)c1)c1nonc1N,40,29*,0.6,11,13
O=C(Nc1nc2c(s1)CCCC2)c1ccc2ncsc2c1,59*,2,0.4,12,50
O=c1[nH]c(Nc2ccc(F)cc2)cc2ccccc12,5,16*,0.9,22,2
COc1cccc(/C=N/NC(=S)Nc2cccnc2)c1,16,-1,0.8,9,22
CCN(CC)c1ccc(N)cc1,nt,nt,nt,nt,60*
Cc1ccc(N(Cc2cc(=O)[nH]c3ccccc23)C(=O)CCl)c(C)c1,nt,-1,nt,nt,52*
O=C(OCc1ccccc1)c1ccc(NCc2cc(O)ccc2O)cc1,nt,nt,nt,nt,90*
Cc1cc(C)c2cc(C#N)c(NCCCN)nc2c1,nt,nt,nt,nt,10
Cc1ccc(/C=C/C(=O)Nc2ccccc2C(N)=O)cc1,93*,2,0.1,84*,84*
O=C(Nc1ccccc1)Nc1ncc([N+](=O)[O-])s1,27,8,0.7,24,55*
OC[C@@H]1CN(Cc2cccs2)C[C@H](n2cnc3c(NCc4ccco4)ncnc32)O1,nt,nt,nt,nt,15
COc1ccccc1/C=C/C(=O)Nc1ccc2c(c1)OCCO2,85*,1,0.2,56*,75*
CC(C)c1ccc(/C=N/N2CCCCC2)cc1,66*,0,0.3,9,3
SMILES,FLuc inh counter,HSP90 refold inh,FLuc stim CS,PPC-1+TRAIL kill,TRAIL sens C8
C#CCNC(=O)C[C@@H]1C[C@@]2(C(=O)OCC)CCC=C2N(CCC2=CCCCC2)C1=O,nt,nt,nt,nt,4
COc1ccc2oc(=N)c(C(=O)Nc3ccc(C)cc3)cc2c1,nt,-1,nt,nt,16
CC(C)C(=O)Nc1ccccc1C(=O)OCC(=O)c1ccc2c(c1)OCCO2,62*,4,0.4,3,5
O=C(/C=C/c1ccccc1)Nc1ccc2c(c1)C(=O)NC2=O,12,-4,0.9,28,50*
COc1cccc(C(=O)c2ccncc2C(=O)O)c1OC,nt,nt,nt,nt,-11
O=C1c2cccc3cc([N+](=O)[O-])cc(c23)C(=O)N1CCN1CCCC1,nt,2,nt,25,59*
O=C1NC(c2ccccc2)N=C2Oc3ccccc3C=C12 (stereo not drawn),nt,nt,nt,nt,14
C=CCOc1ccc(/C=N/Nc2ccccn2)cc1OC,49,-1,0.5,36,27
O=[N+]([O-])c1cc(/C=N/Nc2nc3ccccc3[nH]2)c(O)cc1O,20,0,0.8,53*,nt
CCCCc1ccc(-c2ccc(Br)cc2O)nc1,42,2,0.6,28,22
Cc1noc(C)c1NC(=O)N(C)C[C@H]1OCCCC[C@@H](C)Oc2ccc(NS(=O)(=O)c3ccccc3)cc2C(=O)N([C@H](C)CO)C[C@@H]1C,nt,nt,nt,nt,-9
CC[C@@H](C)[C@H](CN[C@H](CNC)C(C)C)NC[C@@H](C)c1ccc(CC(C)C)cc1,nt,-1,nt,nt,64*
COc1ccc(OC)c(Cc2nnc(CCC(=O)NC3CCCCC3)o2)c1,-2,-1,1,8,18
CC(=O)O[C@@H]1C[C@H](c2ccccc2)OC(=O)CCCCC1=O,nt,nt,nt,nt,8
CCN(CC)c1ccc(C(=O)O)cc1,-4,6,1,1,-7
COc1ccc(N(C(=O)CCl)C(C(=O)NC2CCCCC2)c2cccnc2)cc1 (stereo not drawn),-10,9,1.1,22,94*
Cc1cccc(-c2noc(-c3csc([C@@H]4C[C@H](O)[C@@H](CO)O4)n3)n2)c1,nt,nt,nt,nt,51*
O=C(/C=C/c1ccccc1)C1C(=O)c2ccccc2C1=O,95*,0,0,37,87*
O=C(O)c1nc(-c2ccccc2)c(C(=O)NC2CC2)[nH]1,nt,nt,nt,nt,-1
O=C(NCCc1ccc(Cl)cc1)c1cc(S(=O)(=O)N2CCCCC2)c[nH]1,nt,38*,nt,nt,1
O=C(Nc1cccc(-n2cnnn2)c1)c1ccc(C(F)(F)F)cc1,nt,nt,nt,nt,49*
CCOC(=O)Cn1c(-c2cccnc2)nc(-c2ccccc2)c1-c1ccccc1,nt,1,nt,nt,1
N#Cc1c(/N=C/c2ccc(Br)s2)sc2c1CCC2,18,5,0.8,2,-8
N=c1oc2cc(O)ccc2cc1C(=O)Nc1ccc(Cl)cc1,nt,3,nt,nt,49*
COc1ccc(OC)c(NC(=O)c2nc(S(=O)(=O)Cc3ccccc3)ncc2Cl)c1,nt,1,nt,nt,96*
SMILES,FLuc inh counter,HSP90 refold inh,FLuc stim CS,PPC-1+TRAIL kill,TRAIL sens C8
Brc1ccccc1-n1nnc(-c2nccs2)n1,51*,14,0.5,12,11
Cc1ccc2c(CN3CCN(c4ccccc4)CC3)cc(=O)oc2c1,nt,nt,nt,nt,11
COc1ccc(N2CCN(C(=O)C(Cc3ccccc3)n3cccc3)CC2)cc1 (stereo not drawn),-8,2,1.1,82*,-8
Clc1ccccc1-c1nnc(-c2ccc3c(c2)OCO3)o1,80*,1,0.2,47,56*
CCN1C[C@@H]2[C@@H]3C(=O)N(Cc4ccccc4)C(=O)[C@@H]3[C@](C)(C1=O)N2C(=O)c1ccc(Cl)cc1,nt,nt,nt,nt,8
CCOc1ccc(-c2cn3ccccc3n2)cc1[N+](=O)[O-],78*,3,0.2,40,52*
COc1ccc(S(=O)(=O)N2CCCC(C(=O)NC3CC3)C2)cc1OC (stereo not drawn),nt,nt,nt,nt,-13
Cc1[nH]n(-c2ccccc2)c(=O)c1/C=N/NC(=O)c1cccc([N+](=O)[O-])c1,49,4,0.5,7,54*
